From ChEMBL document CHEMBL4041521, “3-Aroylindoles display antitumor activity in vitro and in vivo: Effects of N1-substituents on biological activity” (Eur J Med Chem, 2017)
Calls of active or inactive are those of the source. No cut-off for these calls is given here.

What was measured:
[1] = biological target: T1, Protein deacetylase HDAC6 (Homo sapiens, UniProt Q9UBN7); assay: Inhibition of recombinant human HDAC6 using fluorogenic substrate by fluorescence assay
T1 sequence (Q9UBN7 whole entry): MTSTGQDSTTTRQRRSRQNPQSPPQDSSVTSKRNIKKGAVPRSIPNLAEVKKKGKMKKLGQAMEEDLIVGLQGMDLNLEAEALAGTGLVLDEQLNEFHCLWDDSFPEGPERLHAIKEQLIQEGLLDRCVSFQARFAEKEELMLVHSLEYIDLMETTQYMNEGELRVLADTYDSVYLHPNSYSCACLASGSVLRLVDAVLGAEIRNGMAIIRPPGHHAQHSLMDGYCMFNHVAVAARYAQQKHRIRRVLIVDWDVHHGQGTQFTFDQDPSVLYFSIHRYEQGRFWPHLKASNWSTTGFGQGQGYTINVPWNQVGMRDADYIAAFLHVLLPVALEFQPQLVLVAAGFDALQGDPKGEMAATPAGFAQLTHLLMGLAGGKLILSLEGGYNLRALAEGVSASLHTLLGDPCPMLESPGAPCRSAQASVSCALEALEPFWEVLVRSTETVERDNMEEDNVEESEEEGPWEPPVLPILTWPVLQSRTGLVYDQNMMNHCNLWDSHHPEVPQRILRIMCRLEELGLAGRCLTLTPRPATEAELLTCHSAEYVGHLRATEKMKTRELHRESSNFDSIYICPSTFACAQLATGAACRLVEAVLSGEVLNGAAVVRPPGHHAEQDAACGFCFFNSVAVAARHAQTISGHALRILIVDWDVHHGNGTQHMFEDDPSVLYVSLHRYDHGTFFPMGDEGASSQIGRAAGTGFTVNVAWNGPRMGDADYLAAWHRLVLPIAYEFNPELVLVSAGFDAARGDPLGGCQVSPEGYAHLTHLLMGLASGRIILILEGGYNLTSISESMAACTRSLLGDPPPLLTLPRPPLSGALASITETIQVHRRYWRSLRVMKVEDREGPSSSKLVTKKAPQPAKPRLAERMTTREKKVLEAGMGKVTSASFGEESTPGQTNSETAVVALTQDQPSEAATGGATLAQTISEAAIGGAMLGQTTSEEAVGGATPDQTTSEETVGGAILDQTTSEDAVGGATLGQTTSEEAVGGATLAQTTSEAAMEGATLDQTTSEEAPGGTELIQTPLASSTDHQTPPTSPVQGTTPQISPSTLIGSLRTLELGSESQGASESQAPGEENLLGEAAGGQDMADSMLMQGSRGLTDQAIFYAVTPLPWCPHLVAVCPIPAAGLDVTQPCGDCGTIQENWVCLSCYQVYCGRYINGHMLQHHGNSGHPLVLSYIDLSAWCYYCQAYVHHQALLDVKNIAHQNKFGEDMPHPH

PC-3 = assay: Antiproliferative activity against human PC3 cells measured after 48 hrs by sulforhodamine-B assay; assay type: functional, cell-based; details: PC-3, 48 h
Homo sapiens [2] = organism: Homo sapiens; assay: Inhibition of tubulin polymerization in human PC3 cells assessed as […] in MPM2 expression at 0.01 to 10 uM by Western blot analysis; assay type: cell-based
HCT-116 = assay: Antiproliferative activity against human HCT116 cells measured after 48 hrs by sulforhodamine-B assay; assay type: functional, cell-based; details: HCT-116, 48 h
[3] = Inhibition of HDAC activity in human HeLa cell nuclear extract using fluorometric substrate measured after 30 mins by fluorescence assay; assay type: cell-based
Sus scrofa [4] = organism: Sus scrofa; assay: Inhibition of purified porcine tubulin polymerization at 10 uM measured every 1 min for 30 mins
Homo sapiens [5] = organism: Homo sapiens; assay: Inhibition of HDAC in human PC3 cells assessed as increase in histone-H3 acetylation by Western blot analysis; assay type: cell-based
Outline: (§1)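 PC3 prostate cancer cells treated, then lysed in 20 mM Tris-HCl pH 7.5 with 150 mM NaCl, EDTA/EGTA, phosphatase and protease inhibitors, 0.1% Triton X-100. Lysates spun 13,000 rpm for 30 min, then immunoblotted for acetylated α-tubulin and acetylated histone H3.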

Homo sapiens [6] = organism: Homo sapiens; assay: Inhibition of HDAC in human PC3 cells assessed as increase in alpha-tubulin acetylation by Western blot analysis; assay type: cell-based; outline: as §1
Histone deacetylase 2 = Histone deacetylase 2 (Homo sapiens, UniProt Q92769); assay: Inhibition of recombinant human HDAC2 using fluorogenic substrate by fluorescence assay
A549 = assay: Antiproliferative activity against human A549 cells measured after 48 hrs by sulforhodamine-B assay; assay type: functional, cell-based; details: A549, 48 h
Histone deacetylase 1 = Histone deacetylase 1 (Homo sapiens, UniProt Q13547); assay: Inhibition of recombinant human HDAC1 using fluorogenic substrate by fluorescence assay
Mus musculus = assay: Toxicity in human RPMI8226 cells xenografted in athymic mouse assessed as mortality at 1 mg/kg, ip administered once in a week; assay type: organism-based; details: in vivo
Outline: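 RPMI-8226 xenograft nude mice given bortezomib 1 mg/kg i.p. once a week as reference treatment; animal deaths recorded.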

Sus scrofa [7] = organism: Sus scrofa; assay: Inhibition of purified porcine tubulin polymerization measured every 1 min for 30 mins
Homo sapiens [8] = organism: Homo sapiens; assay: Inhibition of HDAC in human PC3 cells assessed as increase in histone-H3 acetylation at 0.01 to 10 uM by Western blot analysis; assay type: cell-based; outline: as §1
Homo sapiens [9] = organism: Homo sapiens; assay: Selectivity ratio of IC50 for recombinant human HDAC8 to IC50 for recombinant human HDAC6
Sus scrofa [10] = organism: Sus scrofa; assay: Inhibition of purified porcine tubulin polymerization at 1 to 10 uM measured every 1 min for 30 mins

Sequence of Histone deacetylase 2 (Q92769 whole entry): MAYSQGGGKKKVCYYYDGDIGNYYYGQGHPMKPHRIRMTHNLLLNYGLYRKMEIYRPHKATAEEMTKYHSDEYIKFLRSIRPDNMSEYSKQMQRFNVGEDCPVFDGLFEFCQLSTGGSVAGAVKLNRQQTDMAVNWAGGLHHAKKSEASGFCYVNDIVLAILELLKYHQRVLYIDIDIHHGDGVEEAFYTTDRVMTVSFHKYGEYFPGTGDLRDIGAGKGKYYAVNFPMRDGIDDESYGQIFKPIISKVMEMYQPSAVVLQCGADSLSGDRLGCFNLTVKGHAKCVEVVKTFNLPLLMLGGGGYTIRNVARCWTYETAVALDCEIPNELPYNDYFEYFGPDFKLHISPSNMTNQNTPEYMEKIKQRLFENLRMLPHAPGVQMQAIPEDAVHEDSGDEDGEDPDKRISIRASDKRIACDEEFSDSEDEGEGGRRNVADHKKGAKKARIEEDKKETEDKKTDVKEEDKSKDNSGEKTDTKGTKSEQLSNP
Sequence of Histone deacetylase 1 (Q13547 whole entry): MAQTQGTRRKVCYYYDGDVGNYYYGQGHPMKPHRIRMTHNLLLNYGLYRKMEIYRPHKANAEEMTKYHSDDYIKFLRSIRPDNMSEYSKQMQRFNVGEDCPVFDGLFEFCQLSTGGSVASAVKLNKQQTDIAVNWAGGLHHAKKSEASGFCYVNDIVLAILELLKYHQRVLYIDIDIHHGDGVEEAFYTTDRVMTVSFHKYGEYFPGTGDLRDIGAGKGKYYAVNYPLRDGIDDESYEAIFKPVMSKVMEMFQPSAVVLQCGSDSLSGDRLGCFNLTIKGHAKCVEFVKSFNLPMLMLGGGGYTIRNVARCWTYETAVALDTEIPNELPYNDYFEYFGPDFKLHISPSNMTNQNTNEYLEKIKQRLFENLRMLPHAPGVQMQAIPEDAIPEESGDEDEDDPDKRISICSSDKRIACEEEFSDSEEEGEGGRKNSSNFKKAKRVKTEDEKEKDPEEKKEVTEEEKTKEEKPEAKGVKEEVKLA

Compound | IC50 [1] | IC50 (PC-3) | inhibition (Homo sapiens [2]) | IC50 (HCT-116) | IC50 [3] | inhibition (Sus scrofa [4]) | inhibition (Homo sapiens [5]) | alpha-tubulin acetylation increase (Homo sapiens [6]) | IC50 (Histone deacetylase 2) | IC50 (A549) | IC50 (Histone deacetylase 1) | Activity (Mus musculus) | inhibition (Sus scrofa [7]) | inhibition (Homo sapiens [8]) | Ratio IC50 (Homo sapiens [9]) | inhibition (Sus scrofa [10])
COc1ccc(C(=O)c2cn(Cc3ccc(C(=O)NO)cc3)c3cc(OC)ccc23)cc1 | 108 nM | 1840 nM | inactive | 1900 nM | 145 nM | inactive | Dose-dependent effect | Dose-dependent effect | 209 nM | 940 nM | 158 nM | – | – | – | – | –
CC(C)C[C@H](NC(=O)[C@H](Cc1ccccc1)NC(=O)c1cnccn1)B(O)O [BORTEZOMIB] | – | – | – | – | – | – | – | – | – | – | – | Toxic | – | – | – | –
COc1ccc2c(C(=O)c3cc(OC)c(OC)c(OC)c3)cn(Cc3ccc(C(=O)Nc4ccccc4N)cc3)c2c1 | – | 157 nM | – | 231 nM | > 10000 nM | – | – | – | – | 208 nM | – | – | Dose-dependent effect | – | – | –
COc1cc(C(=O)c2cn(S(=O)(=O)c3cccc(/C=C/C(=O)NO)c3)c3ccccc23)cc(OC)c1OC | 792 nM | 5770 nM | inactive | 6680 nM | 172 nM | inactive | – | – | 2320 nM | 4590 nM | 139 nM | – | – | inactive | – | –
CN1CCc2c(c3ccccc3n2Cc2ccc(C(=O)NO)cc2)C1 | – | – | – | – | – | – | – | – | – | – | – | – | – | – | 14 | –
COc1ccc2c(C(=O)c3cc(OC)c(OC)c(OC)c3)cn(S(=O)(=O)c3ccc(/C=C/C(=O)NO)cc3)c2c1 | > 10000 nM | 66.7 nM | – | 70.3 nM | > 10000 nM | – | – | – | > 10000 nM | 120 nM | > 10000 nM | – | – | – | – | Active
COc1cc(C(=O)c2cn(Cc3ccc(/C=C/C(=O)NO)cc3)c3ccccc23)cc(OC)c1OC | 138 nM | 2600 nM | inactive | 5500 nM | 178 nM | inactive | Dose-dependent effect | Dose-dependent effect | 386 nM | 1900 nM | 141 nM | – | – | – | – | –
COc1ccc2c(C(=O)c3cc(OC)c(OC)c(OC)c3)cn(Cc3ccc(/C=C/C(=O)NO)cc3)c2c1 | 70.5 nM | 666 nM | – | 1670 nM | 147 nM | – | Dose-dependent effect | Dose-dependent effect | 288 nM | 678 nM | 130 nM | – | Dose-dependent effect | – | – | –
